The text below walks through data of ChEMBL document CHEMBL2384967, “Benzimidazole-based antibacterial agents against Francisella tularensis” (Bioorg Med Chem, 2013).

≈ marks a conversion by molar mass, not a printed value.

One assay relates to Vero. As to the kind of experiment: Cytotoxicity against african green monkey vero cells after 3 days. Format: cell-based. Particulars: Chlorocebus sabaeus, 72 h. The gist of the method:
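Vero cells grown in L15 medium without CO2, 1.25×10^5 per well. Triplicate 2-fold drug dilutions from 200 µg/mL, with resazurin at a final 25 µg/mL, for 3 days at 37 °C. LD is the lowest concentration that inhibits growth, with no resazurin reduction.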

In assay [1] the test system is Francisella tularensis. In words: Antibacterial activity against Francisella tularensis LVS after 18 hrs by Microplate Alamar Blue assay. Format: functional. On the technique in general: The colour change of resazurin is a common sign of viable cells or microbes.
For assay [2], the system named is Francisella tularensis. In words: Antibacterial activity against Francisella tularensis LVS at 1 ug/ml by Microplate Alamar Blue assay. The assay is classed as functional. As to conditions: read-out: GI.
For assay [3], the system named is Francisella tularensis. As to the kind of experiment: Antibacterial activity against Francisella tularensis LVS at 0.2 ug/ml by Microplate Alamar Blue assay. The assay is classed as functional. Particulars: read-out: GI.
Assay [4] deals with Francisella tularensis. In words: Antibacterial activity against Francisella tularensis LVS infected in mouse RAW 264.7 macrophages assessed as log reduction in CFU at 2 to 50 ug/ml after 18 hrs relative to control. The assay is classed as functional.
Assay [5] has as its system Francisella tularensis. As to the kind of experiment: Antibacterial activity against Francisella tularensis LVS infected in mouse RAW 264.7 macrophages after 18 hrs. The assay is classed as functional.

What is called IC50 is the concentration that inhibits the measured activity by half. Usually MIC90 stands for the lowest concentration that inhibits either 90% of growth or 90% of the strains tested, depending on the study. As for `CCOC(=O)Nc1cc(NC(=O)c2ccccc2OC)c2[nH]c(-c3ccc(Br)cc3)nc2c1`, the IC50 in the assay with Vero is more than 200 µg/mL. In addition, the MIC90 against Francisella tularensis [1] was found to be 1.4 µg/mL (≈ 2.75 µM). In the assay on Francisella tularensis [2], the inhibition of growth at 1 µg/mL is more than 90%.

In the assay with Vero, `COc1ccccc1C(=O)Nc1cc2nc(-c3cccs3)[nH]c2cc1N1CCCCC1` showed an IC50 of more than 200 µg/mL. Further, the MIC90 in the assay with Francisella tularensis [1] is 1.6 µg/mL (≈ 3.7 µM). The inhibition of growth at 1 µg/mL in the assay on Francisella tularensis [2] was more than 90%.

As to `CN(C)CCN(C)c1cc2[nH]c(C3CCCCC3)nc2cc1NS(=O)(=O)c1ccccc1`, in the assay with Vero, the IC50 is more than 200 µg/mL. In the assay with Francisella tularensis [1], this compound had an MIC90 of 48.6 µg/mL (≈ 107 µM). The inhibition of growth at 1 µg/mL in the assay on Francisella tularensis [2] was more than 90%.

In turn, `CCOC(=O)Nc1cc(NC(=O)c2ccccc2)c2[nH]c(-c3ccc(Br)cc3)nc2c1` had an IC50 in the assay on Vero of more than 200 µg/mL. Moreover, the MIC90 with Francisella tularensis [1] stood at 0.48 µg/mL (≈ 1 µM). Moreover, the inhibition of growth at 1 µg/mL with Francisella tularensis [2] was more than 90%.

In the assay on Vero, `CCN(CC)c1cc2[nH]c(-c3ccc(C)cc3)nc2cc1NC(=O)C1CCC1` displayed a half-maximal inhibitory concentration (IC50) of more than 200 µg/mL. Further, the MIC90 against Francisella tularensis [1] stood at 1.16 µg/mL (≈ 3.08 µM). The inhibition of growth at 1 µg/mL in the assay with Francisella tularensis [2] was more than 90%. For the same compound, in the assay on Francisella tularensis [3], the inhibition of growth at 0.2 µg/mL amounted to 40%.

In turn, `CCOC(=O)Nc1cc(NC(=O)c2ccccc2)c2[nH]c(-c3ccco3)nc2c1` displayed an IC50 in the assay with Vero of more than 200 µg/mL. The same compound came in with an MIC90 in the assay with Francisella tularensis [1] of 3.8 µg/mL (≈ 9.73 µM). For the same compound, the inhibition of growth at 1 µg/mL in the assay with Francisella tularensis [2] was more than 90%. The inhibition of growth at 0.2 µg/mL in the assay with Francisella tularensis [3] is 40%.

Turning to `CCOC(=O)Nc1cc(NC(=O)c2ccccc2)c2[nH]c(-c3ccc(C(=O)OC)cc3)nc2c1`, inhibition in the assay on Vero was half-maximal at 650 µg/mL (≈ 1420 µM) (IC50). In the assay on Francisella tularensis [2], the inhibition of growth at 1 µg/mL is more than 90%. Further, the inhibition of growth at 0.2 µg/mL in the assay with Francisella tularensis [3] is 40%.

Compound `CCN(CC)c1cc2[nH]c(-c3ccccc3OC)nc2cc1NC(=O)c1ccccc1OC` yielded an IC50 with Vero of more than 200 µg/mL. For the same compound, the MIC90 against Francisella tularensis [1] was 4.85 µg/mL (≈ 10.9 µM). In the assay with Francisella tularensis [2], the inhibition of growth at 1 µg/mL was more than 90%.

As to `O=C(Nc1cc2nc(-c3ccco3)[nH]c2cc1N1CCCCC1)c1cccc2ccccc12`, the FC in the assay on Francisella tularensis [4] amounted to 2. Besides, the Activity result in the assay on Francisella tularensis [5] is “Dose-dependent effect”. In the assay on Vero, this compound came in with an IC50 of more than 200 µg/mL. In the assay with Francisella tularensis [1], this compound gave an MIC90 of 2.4 µg/mL (≈ 5.5 µM). For the same compound, the inhibition of growth at 1 µg/mL in the assay on Francisella tularensis [2] was more than 90%.

In the case of `CCOC(=O)Nc1cc(N)c2[nH]c(-c3ccc(Br)cc3)nc2c1`, the IC50 in the assay with Vero is more than 200 µg/mL. For the same compound, the MIC90 in the assay on Francisella tularensis [1] is 2.99 µg/mL (≈ 7.97 µM). The inhibition of growth at 1 µg/mL in the assay on Francisella tularensis [2] was more than 90%.

In the case of `CCOC(=O)Nc1cc(NC(=O)c2ccc(OC)cc2)c2[nH]c(-c3ccc(C(=O)OC)cc3)nc2c1`, the IC50 in the assay on Vero was more than 200 µg/mL. Besides, in the assay on Francisella tularensis [2], the inhibition of growth at 1 µg/mL was more than 90%. In addition, the inhibition of growth at 0.2 µg/mL with Francisella tularensis [3] was found to be 40%.

Consider `CCN(CCN(C)C)c1cc2[nH]c(C3CCCCC3)nc2cc1NS(=O)(=O)c1ccccc1`, for which the IC50 with Vero is more than 200 µg/mL. The MIC90 with Francisella tularensis [1] came to 35.8 µg/mL (≈ 76.2 µM). Also, the inhibition of growth at 1 µg/mL in the assay with Francisella tularensis [2] is more than 90%.

In the case of `CCN(CC)c1cc2[nH]c(-c3ccccc3OC)nc2cc1NC(=O)C1CCC1`, the IC50 in the assay on Vero was more than 200 µg/mL. The same compound displayed an MIC90 in the assay with Francisella tularensis [1] of 7.59 µg/mL (≈ 19.3 µM). The inhibition of growth at 1 µg/mL in the assay with Francisella tularensis [2] is more than 90%.

On to `O=C(Nc1cc2nc(-c3cccs3)[nH]c2cc1N1CCCCC1)OCc1ccccc1`, for which the FC with Francisella tularensis [4] was 2. In addition, the Activity entry in the assay with Francisella tularensis [5] is “Dose-dependent effect”. In the assay with Vero, this compound registered an IC50 of more than 200 µg/mL. Moreover, the MIC90 in the assay on Francisella tularensis [1] was 0.98 µg/mL (≈ 2.27 µM). Further, in the assay on Francisella tularensis [2], the inhibition of growth at 1 µg/mL is more than 90%.

For `COc1ccccc1C(=O)Nc1cc2nc(-c3ccco3)[nH]c2cc1N1CCCCC1`, the FC in the assay on Francisella tularensis [4] was found to be 2. Further, the Activity entry in the assay with Francisella tularensis [5] was “Dose-dependent effect”. This compound registered an IC50 with Vero of more than 200 µg/mL. In the assay with Francisella tularensis [1], this compound gave an MIC90 of 2.1 µg/mL (≈ 5.04 µM). In the assay with Francisella tularensis [2], the inhibition of growth at 1 µg/mL is more than 90%.

In the case of `CCOC(=O)Nc1cc(N)c2[nH]c(-c3cc(C)cc(C)c3)nc2c1`, in the assay with Vero, the IC50 is more than 200 µg/mL. In addition, in the assay with Francisella tularensis [1], the MIC90 was 4.33 µg/mL (≈ 13.3 µM). Further, the inhibition of growth at 1 µg/mL in the assay on Francisella tularensis [2] was more than 90%.

Turning to `CCOC(=O)Nc1cc(NC(=O)C2CCCC2)c2[nH]c(-c3ccc(Br)cc3)nc2c1`, the IC50 with Vero is more than 200 µg/mL. The same compound showed an MIC90 against Francisella tularensis [1] of 0.75 µg/mL (≈ 1.59 µM). Besides, the inhibition of growth at 1 µg/mL with Francisella tularensis [2] was more than 90%.

In the assay on Vero, `CC(C)(C)OC(=O)Nc1cc(NC(=O)OCc2ccccc2)c2[nH]c(-c3ccccc3)nc2c1` showed an IC50 of more than 200 µg/mL. Also, the MIC90 with Francisella tularensis [1] came out at 0.35 µg/mL (≈ 0.763 µM). In the assay on Francisella tularensis [2], the inhibition of growth at 1 µg/mL is more than 90%.

On to `CCN(CC)c1cc2[nH]c(-c3ccc(F)cc3)nc2cc1NC(=O)C1CCC1`, for which the IC50 in the assay on Vero was more than 200 µg/mL. In addition, the MIC90 in the assay with Francisella tularensis [1] is 4.84 µg/mL (≈ 12.7 µM). In addition, the inhibition of growth at 1 µg/mL in the assay with Francisella tularensis [2] is more than 90%.

Consider `CCN(CC)c1cc2[nH]c(-c3ccccc3)nc2cc1NC(=O)c1ccc(C)cc1`, for which the IC50 in the assay with Vero is more than 200 µg/mL. Moreover, the MIC90 against Francisella tularensis [1] stood at 12.9 µg/mL (≈ 32.4 µM). Moreover, the inhibition of growth at 1 µg/mL with Francisella tularensis [2] is more than 90%. For the same compound, in the assay with Francisella tularensis [3], the inhibition of growth at 0.2 µg/mL came out at 40%.

In the case of `CCOC(=O)Nc1cc(NC(=O)C2CCCCC2)c2[nH]c(-c3ccc(C(=O)OC)cc3)nc2c1`, the IC50 in the assay with Vero was more than 200 µg/mL. The compound also yielded an MIC90 in the assay with Francisella tularensis [1] of 1.5 µg/mL (≈ 3.23 µM). The inhibition of growth at 1 µg/mL in the assay on Francisella tularensis [2] was more than 90%. Besides, the inhibition of growth at 0.2 µg/mL in the assay on Francisella tularensis [3] worked out at 40%.

`CCOC(=O)Nc1cc(NC(=O)c2ccc(F)cc2)c2[nH]c(-c3ccco3)nc2c1` displayed an IC50 with Vero of more than 200 µg/mL. The MIC90 in the assay on Francisella tularensis [1] is 2.8 µg/mL (≈ 6.86 µM). For the same compound, the inhibition of growth at 1 µg/mL in the assay on Francisella tularensis [2] is more than 90%. In addition, the inhibition of growth at 0.2 µg/mL in the assay on Francisella tularensis [3] was determined as 40%.

Compound `O=C(Nc1cc2nc(C3CCCCC3)[nH]c2cc1N1CCCC1)C1CC1` came in with an IC50 in the assay with Vero of more than 200 µg/mL. The compound also yielded an MIC90 in the assay with Francisella tularensis [1] of 2.1 µg/mL (≈ 5.96 µM). Moreover, the inhibition of growth at 1 µg/mL in the assay on Francisella tularensis [2] is more than 90%.
